Active and inactive are the calls of the source. No cut-off for these calls is given here. Square brackets hold non-standard residues; d marks the D form. Peptide text beside a SMILES is read from it. Hyp = O=C(O)[C@@H]1C[C@@H](O)CN1; Ahx = NCCCCCC(=O)O
Experiments:
[1] = system: MCF7; assay: Antitumor activity against human MCF7 cells xenografted in BALB/c nude mouse assessed as reduction in tumor growth at 25 mg/kg, ip administered every 2 days; assay type: functional, organism-based
Outline: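 Female BALB/c nude mice, 4–6 wk, given 5 × 10^6 cells in PBS subcutaneously; MCF7 mice also had E2 (10^-2 M) brushed on the neck every 2 days. Randomised at ~50 mm3. Peptide in 0.9% saline, 25 mg/kg ip every 2 days. Caliper volume (1/2 × L × W²) every 2 days.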

[2] = Downregulation of c-Myc protein expression in human MCF7 cells assessed as fold change in remaining c-Myc level at 10 uM incubated for 24 hrs by immunoblotting analysis (reference value: 1); assay type: functional
Outline: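 Cells (MCF7 or MDA-MB-231 in DMEM, 10% FBS, 37 °C, 5% CO2) are treated with peptide for 24 h. Lysates are taken in Tris/NaCl/EDTA/1% Triton buffer and run on 10% SDS-PAGE. Immunoblots are normalised to β-actin loading control; three repeats.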

[3] = Downregulation of JMJD6 protein expression in human MDA-MB-231 cells assessed as fold change in remaining JMJD6 level at 10 uM incubated for 24 hrs by immunoblotting analysis (reference value: 1); assay type: functional
Outline: (§1)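 Cells treated with peptide (10 μM) for 24 h. Lysates in Tris/NaCl/EDTA/1% Triton X-100, run on 10% SDS-PAGE and immunoblotted with ECL detection. β-actin as loading control. Three repeats, quantified against untreated cells.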

[4] = Downregulation of […] protein expression in human MDA-MB-231 cells assessed as fold change in […] at 10 uM incubated for 24 hrs by immunoblotting analysis (reference value: 1); assay type: functional; outline: as §1
[5] = system: Mus musculus; assay: Downregulation of CCND1 mRNA expression in BALB/c mouse tumor xenografted with human MCF7 cells at 25 mg/kg, ip administered every 2 days by RT-qPCR analysis; assay type: functional, organism-based
[6] = system: MCF7; assay: Antiproliferative activity against human MCF7 cells at 10 uM incubated for 1 week in presence of 5 uM JQ1 by CellTiter 96 Aqueous One Solution based assay; assay type: functional, cell-based; conditions: time 1.0 weeks
Outline: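 Cells seeded at 2 × 10^3/well and treated with peptide (10 μM) alone or combined with JQ1 (5 μM), iJMJD6 (10 μM) or ICI (2.5 μM), as the line states. Viability read by MTS reagent, 1 h at 37 °C, A490. Three biological repeats.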

[7] = Toxicity in BALB/c mouse xenografted with human MCF7 cells assessed as change body weight at 12.5 mg/kg, ip administered every 2 days in presence of 50 mg/kg JQ1; assay type: organism-based; conditions: in vivo, 48 h
[8] = Toxicity in BALB/c mouse xenografted with human MDA-MB-231 cells assessed as change in spleen morphology at 12.5 mg/kg, ip administered every 2 days in presence of 50 mg/kg JQ1; assay type: organism-based; conditions: in vivo, 48 h
Outline: (§2)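 Female BALB/c nude mice (4–6 weeks) carried sc MDA-MB-231 xenografts (5 × 10^6 cells) and were randomized at about 50 mm3. Peptide (12.5 mg/kg ip in saline) and JQ1 (50 mg/kg ip, DMSO/10% HPBCD 1:10) were given every 2 days, alone or combined. Body weight was recorded, and heart, liver, spleen, lung and kidney morphology and weight were assessed.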

[9] = Toxicity in BALB/c mouse xenografted with human MDA-MB-231 cells assessed as change in liver weight at 12.5 mg/kg, ip administered every 2 days in presence of 50 mg/kg JQ1; assay type: organism-based; conditions: in vivo, 48 h; outline: as §2
[10] = system: MCF7; assay: Inhibition of colony formation in human MCF7 cells at 10 uM incubated for 2 weeks in presence of JMJD6 inhibitor by crystal violet staining based assay; assay type: functional, cell-based
Outline: (§3)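 Cells are seeded at 1 × 10^3/well and treated with peptide (10 μM) for 2 weeks, alone or with JQ1 5 μM, iJMJD6 10 μM, ICI 2.5 μM, or tamoxifen 3 μM (tamoxifen-resistant lines). Colonies are stained with crystal violet, dissolved in 10% acetic acid, and read at 590 nm. Three biological repeats.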

[11] = system: MCF7; assay: Inhibition of cell migration in human MCF7 cells at 10 uM incubated for 24 hrs in presence of JMJD6 inhibitor by inverted microscopic analysis; assay type: functional, cell-based
Outline: (§4)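 Cells are seeded at 5 × 10^5/well and scratched at 80–90% confluence. They are kept in serum-free medium with peptide (10 μM); partner agents are JQ1 5 μM, iJMJD6 10 μM, or ICI 2.5 μM. Wound area is imaged by inverted microscope at 0 and 12 or 24 h. Wound closure % = (A0−A1)/A0 × 100. Three biological repeats.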

[12] = Toxicity in BALB/c mouse xenografted with human MCF7 cells assessed as change in heart at 12.5 mg/kg, ip administered every 2 days in presence of 12.5 mg/kg JMJD6 inhibitor; assay type: organism-based; conditions: in vivo, 48 h
Outline: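 Female BALB/c nude mice carried MCF7 xenografts (5 × 10^6 cells sc, E2 10–2 M brushed every 2 days) and were randomized at about 50 mm3. Peptide was given at 12.5 mg/kg ip every 2 days, and iJMJD6 (DMSO/PBS 1:20) at 12.5 mg/kg ip every other day, alone or combined. Body and organ weights were recorded.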

[13] = system: MCF7; assay: Inhibition of colony formation in human MCF7 cells at 10 uM incubated for 2 weeks in presence of fulvestrant by crystal violet staining based assay; assay type: functional, cell-based; outline: as §3
[14] = system: MCF7; assay: Inhibition of cell migration in human MCF7 cells at 10 uM incubated for 24 hrs in presence of fulvestrant by inverted microscopic analysis; assay type: functional, cell-based; outline: as §4
[15] = system: MCF7; assay: Antitumor activity against human MCF7 cells xenografted in BALB/c nude mouse assessed as reduction in tumor weight at 12.5 mg/kg, ip administered every 2 days in presence of 2.5 mg/kg fulvestrant; assay type: functional, organism-based
Outline: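 MCF7 xenografts in female BALB/c nude mice on E2 (10^-2 M, every 2 days), randomised at ~50 mm3. Peptide 12.5 mg/kg ip every 2 days with fulvestrant 2.5 mg/kg sc (DMSO/corn oil 1:10) every 6 days. Caliper volume (1/2 × L × W²); tumours weighed at the end.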

[16] = Toxicity in BALB/c mouse xenografted with human MCF7 cells assessed as change in body weight at 2.5 mg/kg, ip administered every 2 days in presence of 12.5 mg/kg fulvestrant; assay type: organism-based; conditions: in vivo, 48 h
[17] = system: T47D; assay: Antiproliferative activity against human T47D cells at 10 uM incubated for 1 week in presence of tamoxifen by CellTiter 96 Aqueous One Solution based assay; assay type: functional, cell-based; conditions: time 1.0 weeks
Outline: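 Tamoxifen-resistant MCF7 or T47D cells treated with peptide (10 μM) or tamoxifen (3 μM), alone or combined. Viability read by MTS reagent, 1 h at 37 °C, A490.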

[18] = Downregulation of JMJD6 protein expression in BALB/c mouse tumor xenografted with human MDA-MB-231 cells assessed as fold change in remaining JMJD6 level at 25 mg/kg, ip administered every 2 days by immunoblotting analysis; assay type: functional
Outline: (§5)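 Tumours taken from xenograft mice dosed with peptide at 25 mg/kg ip every 2 days. […] Three repeats.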

[19] = Downregulation of N-myc protein expression in BALB/c mouse tumor xenografted with human MDA-MB-231 cells assessed as fold change in remaining N-myc level at 25 mg/kg, ip administered every 2 days by immunoblotting analysis; assay type: functional; outline: as §5

| Molecule | Activity [1] | fold change (FC) [2] | fold change (FC) [3] | fold change (FC) [4] | Activity [5] | Activity [6] | Activity [7] | Activity [8] | Activity [9] | inhibition [10] | inhibition [11] | Activity [12] | inhibition [13] | inhibition [14] | Activity [15] | Activity [16] | Activity [17] | fold change (FC) [18] | fold change (FC) [19] |
| --- | --- | --- | --- | --- | --- | --- | --- | --- | --- | --- | --- | --- | --- | --- | --- | --- | --- | --- | --- |
| H-YGRKKRRQRRRRNQKFKCGE-OH | Active | 0.69 | 1.04 | 0.72 | Active | Active | Non-Toxic | Non-Toxic | Non-Toxic | Active | Active | Non-Toxic | Active | Active | Active | Non-Toxic | Active | 0.98 | 0.38 |
| CC[C@H](C)[C@H](NC(=O)[C@H](Cc1ccc(O)cc1)NC(=O)[C@@H]1C[C@@H](O)CN1C(=O)[C@H](C)NC(=O)[C@@H](NC(=O)CCCCCNC(=O)[C@H](CCC(=O)O)NC(=O)CNC(=O)[C@H](CS)NC(=O)[C@H](CCCCN)NC(=O)[C@H](Cc1ccccc1)NC(=O)[C@H](CCCCN)NC(=O)[C@H](CCC(N)=O)NC(=O)[C@H](CC(N)=O)NC(=O)[C@H](CCCNC(=N)N)NC(=O)[C@H](CCCNC(=N)N)NC(=O)[C@H](CCCNC(=N)N)NC(=O)[C@H](CCCNC(=N)N)NC(=O)[C@H](CCC(N)=O)NC(=O)[C@H](CCCNC(=N)N)NC(=O)[C@H](CCCNC(=N)N)NC(=O)[C@H](CCCCN)NC(=O)[C@H](CCCCN)NC(=O)[C@H](CCCNC(=N)N)NC(=O)CNC(=O)[C@@H](N)Cc1ccc(O)cc1)[C@@H](C)CC)C(=O)O (H-YGRKKRRQRRRRNQKFKCGE[Ahx]IA[Hyp]YI-OH) | Active | 0.72 | 0.38 | 0.68 | Active | Active | Non-Toxic | Non-Toxic | Non-Toxic | Active | Active | Non-Toxic | Active | Active | Active | Non-Toxic | Active | 0.48 | 0.13 |
